Experimental data as given in ChEMBL document CHEMBL1128436, “Synthesis and biological evaluation of a new series of sterols as potential hypocholesterolemic agents” (1995).
Each block holds one compound with its values, some of them ahead of it. Active and inactive are the calls of the source. The rule behind the calls is not given here.

Key:
CHO = test: Capability of derepressing the transcription of SV40 promoter in CHO cells by luciferase assay; NA= Not active within the test range 0-20 ug/mL; format: functional, cell-based; conditions: Cricetulus griseus
In short: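 Counter-screen in CHO clone SV40/LN9, with luciferase driven by the SV40 promoter. Confluent monolayers were given compound at 0.30-20 μg/mL for 24 h in serum-free albumin assay medium, triplicate wells. Lysates were read for luciferase peak luminescence, normalized to lysate protein.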

[1] = target: Low-density lipoprotein receptor (Homo sapiens) (UniProt P01130); test: Capability of derepressing the transcription of Low density lipoprotein receptor promoter in the presence of 25-hydroxycholesterol in CHO cells measured as maximum activity at 20 ug/mL; format: cell-based
Sequence of Low-density lipoprotein receptor (Homo sapiens) (P01130 whole entry, the tested form may be a part): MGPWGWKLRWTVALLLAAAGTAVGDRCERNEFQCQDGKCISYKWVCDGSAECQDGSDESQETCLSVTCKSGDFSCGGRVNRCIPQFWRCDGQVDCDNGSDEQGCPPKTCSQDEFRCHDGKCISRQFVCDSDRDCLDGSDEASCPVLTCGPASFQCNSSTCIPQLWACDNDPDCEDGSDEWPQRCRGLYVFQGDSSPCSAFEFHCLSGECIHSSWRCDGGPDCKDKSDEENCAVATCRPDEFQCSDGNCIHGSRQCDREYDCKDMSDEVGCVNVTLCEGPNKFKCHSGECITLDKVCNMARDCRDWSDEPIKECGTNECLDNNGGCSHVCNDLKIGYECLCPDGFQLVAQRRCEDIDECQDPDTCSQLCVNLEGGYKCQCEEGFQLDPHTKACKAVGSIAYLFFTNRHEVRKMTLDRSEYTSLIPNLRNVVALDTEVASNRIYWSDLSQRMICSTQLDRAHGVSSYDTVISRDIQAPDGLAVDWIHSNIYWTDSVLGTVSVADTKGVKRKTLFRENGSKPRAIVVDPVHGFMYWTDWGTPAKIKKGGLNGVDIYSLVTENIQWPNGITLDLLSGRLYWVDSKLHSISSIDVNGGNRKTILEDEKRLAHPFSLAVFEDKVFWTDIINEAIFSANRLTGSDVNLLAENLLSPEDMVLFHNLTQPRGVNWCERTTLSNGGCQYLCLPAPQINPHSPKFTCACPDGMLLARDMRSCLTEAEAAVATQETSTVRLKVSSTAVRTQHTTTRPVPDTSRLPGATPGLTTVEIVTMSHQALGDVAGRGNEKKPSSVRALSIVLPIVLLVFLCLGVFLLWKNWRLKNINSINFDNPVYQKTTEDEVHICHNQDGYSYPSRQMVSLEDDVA
In short: (§1)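 Stably transfected CHO clone S27/B30 (LDL receptor promoter fused to firefly luciferase), grown to confluence (2-3 days, 37 °C, 5% CO2). Then 24 h in serum-free assay medium (DMEM/Ham's F-12 3:1, 0.5% bovine albumin) with 25-hydroxycholesterol 0.5 μg/mL plus compound at 0.30-20 μg/mL from ethanol stock, triplicate wells. Lysate luciferase peak light per μg protein (Coomassie). EC30 = concentration giving 30% rise over control. MA = % specific induction at 20 μg/mL.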

[2] = target: Low-density lipoprotein receptor (Homo sapiens) (UniProt P01130); test: Capability of derepressing the transcription of human Low density lipoprotein receptor promoter in the presence of 25-hydroxycholesterol in CHO cells by luciferase assay; format: cell-based; in short: as §1
[3] = target: Low-density lipoprotein receptor (Homo sapiens) (UniProt P01130); test: Capability of derepressing the transcription of human Low density lipoprotein receptor promoter in the presence of 25-hydroxycholesterol in CHO cells by luciferase assay; NA= Not active within the test range 0-20 ug/mL; format: cell-based; in short: as §1
Cricetinae gen. sp. = test: Total serum cholesterol level with relative to the control value (366(24)) in hamsters at a dose of 0.2% of diet for 1 week; format: functional, Cricetulus griseus
Mesocricetus auratus = organism: Mesocricetus auratus; test: Serum cholesterol level change relative to the control value (366(24)) in hamsters at a dose of 0.2% of diet for 1 week

MA [1]: 63% | EC30 [2]: 42 µM
Compound: CC(C)CCC[C@@H](C)[C@H]1CC[C@H]2[C@@H]3CCC4[C@H](Cc5ccc(Cl)cc5)[C@H](O)CC[C@]4(C)[C@H]3CC[C@]12C (stereo not given in full)
Activity (CHO): inactive

MA [1]: 88% | EC30 [2]: 20 µM
Compound: CCCC[C@H]1C2CC[C@H]3[C@@H]4CC[C@H]([C@H](C)CCCC(C)C)[C@@]4(C)CC[C@@H]3[C@@]2(C)CC[C@H]1O (stereo not given in full)
Activity (CHO): inactive

MA [3]: inactive
Compound: CC(C)CCC[C@@H](C)[C@H]1CC[C@H]2[C@@H]3CCC4[C@H](Cc5cccc(I)c5)[C@H](O)CC[C@]4(C)[C@H]3CC[C@]12C (stereo not given in full)

EC30 [3]: inactive
Compound: CC(C)CCC[C@@H](C)[C@H]1CC[C@H]2[C@@H]3CC[C@H]4CC(=O)CC[C@]4(C)[C@H]3CC[C@]12C

EC30 [3]: inactive
Compound: C=C(Cl)C[C@H]1C2CC[C@H]3[C@@H]4CC[C@H]([C@H](C)CCCC(C)C)[C@@]4(C)CC[C@@H]3[C@@]2(C)CC[C@@H]1O (stereo not given in full)

EC30 [3]: inactive
Compound: C=C[C@H]1C2CC[C@H]3[C@@H]4CC[C@H]([C@H](C)CCCC(C)C)[C@@]4(C)CC[C@@H]3[C@@]2(C)CC[C@H]1O (stereo not given in full)

EC30 [3]: inactive
Compound: C=CC[C@@H]1[C@H]2CC[C@@H]3[C@H](CC[C@]4(C)[C@@H]([C@H](C)CCCC(C)C)CC[C@@H]34)[C@@]2(C)CC[C@@H]1O

EC30 [3]: inactive
Compound: CC(C)CCC[C@@H](C)[C@H]1CC[C@H]2[C@@H]3CCC4[C@H](Cc5ccc(C(=O)O)cc5)[C@H](O)CC[C@]4(C)[C@H]3CC[C@]12C (stereo not given in full)

EC30 [3]: inactive
Compound: C=CC[C@H]1[C@H](O)CC[C@@]2(C)[C@@H]1CC[C@@H]1[C@@H]2CC[C@]2(C)[C@@H]([C@H](C)CCCC(C)C)CC[C@@H]12

MA [1]: 55% | EC30 [2]: 9.9 µM
Compound: CC(C)CCC[C@@H](C)[C@H]1CC[C@H]2[C@@H]3CCC4[C@H](Cc5ccc(C#N)cc5)[C@H](O)CC[C@]4(C)[C@H]3CC[C@]12C (stereo not given in full)
Activity (CHO): inactive

EC30 [3]: inactive
Compound: C=CC[C@H]1C[C@H]2[C@@H]3CC[C@H]([C@H](C)CCCC(C)C)[C@@]3(C)CC[C@@H]2[C@@]2(C)CC[C@@H](O)CC12 (stereo not given in full)

MA [1]: 124% | EC30 [2]: 2.8 µM
Compound: C=C(C)C[C@H]1C2CC[C@H]3[C@@H]4CC[C@H]([C@H](C)CCCC(C)C)[C@@]4(C)CC[C@@H]3[C@@]2(C)CC[C@H]1O (stereo not given in full)
Activity (CHO): inactive

EC30 [3]: inactive
Compound: CC(C)CCC[C@@H](C)[C@H]1CC[C@H]2[C@@H]3CCC4[C@H](Cc5ccc(Cl)c(Cl)c5)[C@H](O)CC[C@]4(C)[C@H]3CC[C@]12C (stereo not given in full)

EC30 [3]: inactive
Compound: Cc1cccc(C[C@H]2C3CC[C@H]4[C@@H]5CC[C@H]([C@H](C)CCCC(C)C)[C@@]5(C)CC[C@@H]4[C@@]3(C)CC[C@H]2O)c1 (stereo not given in full)

EC30 [3]: inactive
Compound: CC(C)CCC[C@@H](C)[C@H]1CC[C@H]2[C@@H]3CCC4[C@H](Cc5cccc(F)c5F)[C@H](O)CC[C@]4(C)[C@H]3CC[C@]12C (stereo not given in full)

EC30 [3]: inactive
Compound: C=CC[C@@H]1C[C@H]2[C@@H]3CC[C@H]([C@H](C)CCCC(C)C)[C@@]3(C)CC[C@@H]2[C@@]2(C)CC[C@@H](O)CC12 (stereo not given in full)

MA [1]: 72% | EC30 [2]: 18 µM
Compound: C/C=C(\C)C[C@H]1C2CC[C@H]3[C@@H]4CC[C@H]([C@H](C)CCCC(C)C)[C@@]4(C)CC[C@@H]3[C@@]2(C)CC[C@H]1O (stereo not given in full)
Activity (CHO): inactive

EC30 [3]: inactive
Compound: CC(C)CCC[C@@H](C)[C@H]1CC[C@H]2[C@@H]3CCC4[C@H](C/C=C/c5ccccc5)[C@H](O)CC[C@]4(C)[C@H]3CC[C@]12C (stereo not given in full)

EC30 [3]: inactive
Compound: CC(C)CCC[C@@H](C)[C@H]1CC[C@H]2[C@@H]3CCC4[C@H](Cc5ccc(OCc6ccccc6)cc5)[C@H](O)CC[C@]4(C)[C@H]3CC[C@]12C (stereo not given in full)

MA [1]: 58% | EC30 [2]: 12 µM
Compound: CC(C)CCC[C@@H](C)[C@H]1CC[C@H]2[C@@H]3CCC4[C@H](Cc5ccc(C(F)(F)F)cc5)[C@H](O)CC[C@]4(C)[C@H]3CC[C@]12C (stereo not given in full)
Activity (CHO): inactive

MA [1]: 131% | EC30 [2]: 3.2 µM
Compound: C=C(Br)C[C@H]1C2CC[C@H]3[C@@H]4CC[C@H]([C@H](C)CCCC(C)C)[C@@]4(C)CC[C@@H]3[C@@]2(C)CC[C@H]1O (stereo not given in full)
Activity (CHO): inactive

EC30 [3]: inactive
Compound: C#CC[C@H]1C2CC[C@H]3[C@@H]4CC[C@H]([C@H](C)CCCC(C)C)[C@@]4(C)CC[C@@H]3[C@@]2(C)CC[C@H]1O (stereo not given in full)

Compound: C=CC[C@@H]1C(=O)CC[C@]2(C)[C@H]3CC[C@]4(C)[C@@H]([C@H](C)CCCC(C)C)CC[C@H]4[C@@H]3CC[C@@H]12
Total cholesterol (Cricetinae gen. sp.): 267 mg/dL | EC30 [3]: inactive | Relative change (Mesocricetus auratus): -27%

EC30 [3]: inactive
Compound: COc1ccc(C[C@H]2C3CC[C@H]4[C@@H]5CC[C@H]([C@H](C)CCCC(C)C)[C@@]5(C)CC[C@@H]4[C@@]3(C)CC[C@H]2O)cc1 (stereo not given in full)

EC30 [3]: inactive
Compound: C=CC[C@@H]1C[C@@]2(C)C(CC[C@H]3[C@@H]4CC[C@H]([C@H](C)CCCC(C)C)[C@@]4(C)CC[C@@H]32)C[C@H]1O (stereo not given in full)

EC30 [3]: inactive
Compound: CC(C)CCC[C@@H](C)[C@H]1CC[C@H]2[C@@H]3CCC4[C@H](Cc5ccccc5F)[C@H](O)CC[C@]4(C)[C@H]3CC[C@]12C (stereo not given in full)

MA [1]: 48% | EC30 [2]: 14 µM
Compound: COC(=O)c1ccc(C[C@H]2C3CC[C@H]4[C@@H]5CC[C@H]([C@H](C)CCCC(C)C)[C@@]5(C)CC[C@@H]4[C@@]3(C)CC[C@H]2O)cc1 (stereo not given in full)
Activity (CHO): inactive

EC30 [3]: inactive
Compound: CC(C)CCC[C@@H](C)[C@H]1CC[C@H]2[C@@H]3CCC4[C@H](Cc5ccc(CO)cc5)[C@H](O)CC[C@]4(C)[C@H]3CC[C@]12C (stereo not given in full)

EC30 [3]: inactive
Compound: CC(C)=CC[C@H]1C2CC[C@H]3[C@@H]4CC[C@H]([C@H](C)CCCC(C)C)[C@@]4(C)CC[C@@H]3[C@@]2(C)CC[C@H]1O (stereo not given in full)

Compound: CC(C)CCC[C@@H](C)[C@H]1CC[C@H]2[C@@H]3CC[C@H]4[C@H](Cc5ccccc5)C(=O)CC[C@]4(C)[C@H]3CC[C@]12C
Total cholesterol (Cricetinae gen. sp.): 312 mg/dL | Relative change (Mesocricetus auratus): -15%

EC30 [3]: inactive
Compound: CC(C)CCC[C@@H](C)[C@H]1CC[C@H]2[C@@H]3CCC4[C@H](Cc5ccc(C=O)cc5)[C@H](O)CC[C@]4(C)[C@H]3CC[C@]12C (stereo not given in full)

EC30 [3]: inactive
Compound: C=CC[C@@H]1C[C@@]2(C)C(CC[C@H]3[C@@H]4CC[C@H]([C@H](C)CCCC(C)C)[C@@]4(C)CC[C@@H]32)[C@H](CC=C)[C@@H]1O (stereo not given in full)

MA [1]: 111% | EC30 [2]: 9.4 µM
Compound: C=CC[C@H]1C2CC[C@H]3[C@@H]4CC[C@H]([C@H](C)CCCC(C)(C)O)[C@@]4(C)CC[C@@H]3[C@@]2(C)CC[C@H]1O (stereo not given in full)

EC30 [3]: inactive
Compound: CC(C)CCC[C@@H](C)[C@H]1CC[C@H]2[C@@H]3CCC4[C@H](Cc5cccc(F)c5)[C@H](O)CC[C@]4(C)[C@H]3CC[C@]12C (stereo not given in full)

MA [1]: 72% | EC30 [2]: 26 µM
Compound: C/C=C\C[C@H]1C2CC[C@H]3[C@@H]4CC[C@H]([C@H](C)CCCC(C)C)[C@@]4(C)CC[C@@H]3[C@@]2(C)CC[C@H]1O (stereo not given in full)
Activity (CHO): inactive

EC30 [3]: inactive
Compound: CC/C=C/C[C@H]1C2CC[C@H]3[C@@H]4CC[C@H]([C@H](C)CCCC(C)C)[C@@]4(C)CC[C@@H]3[C@@]2(C)CC[C@H]1O (stereo not given in full)

EC30 [3]: inactive
Compound: CC(C)CCC[C@@H](C)[C@H]1CC[C@H]2[C@@H]3CCC4[C@H](C/C=C/CO)[C@H](O)CC[C@]4(C)[C@H]3CC[C@]12C (stereo not given in full)

EC30 [3]: inactive
Compound: CC(C)CCC[C@@H](C)[C@H]1CC[C@H]2[C@@H]3CCC4[C@H](Cc5ccc(F)cc5F)[C@H](O)CC[C@]4(C)[C@H]3CC[C@]12C (stereo not given in full)
